Test results: ChEMBL document CHEMBL3259670, “Discovery of 1-aryloxyethyl piperazine derivatives as Kv1.5 potassium channel inhibitors (part I)” (Eur J Med Chem, 2014)
Where a name gives a salt, the structure may show the parent alone. The source made the active and inactive calls. No cut-off for these calls is given here.

Target: Potassium voltage-gated channel subfamily A member 5 (Homo sapiens, UniProt P22460)
Assay: Inhibition of human Kv1.5 channel expressed in HEK293 cells by whole cell patch clamp assay
Assay type: cell-based
Settings: not given
In short: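 Whole-cell patch clamp was done on transfected HEK293 cells, harvested by trypsin and used the same day, with 4–6 MΩ pipettes at 25 °C. IKur was elicited by 500-ms steps to +60 mV from a −80 mV holding potential at 0.1 Hz. Compound was applied at least 5 min after current stabilization. IC50 came from cell-by-cell Hill fits, with at least 3 cells per concentration; mean ± SD.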

Potassium voltage-gated channel subfamily A member 5, sequence (P22460 whole entry): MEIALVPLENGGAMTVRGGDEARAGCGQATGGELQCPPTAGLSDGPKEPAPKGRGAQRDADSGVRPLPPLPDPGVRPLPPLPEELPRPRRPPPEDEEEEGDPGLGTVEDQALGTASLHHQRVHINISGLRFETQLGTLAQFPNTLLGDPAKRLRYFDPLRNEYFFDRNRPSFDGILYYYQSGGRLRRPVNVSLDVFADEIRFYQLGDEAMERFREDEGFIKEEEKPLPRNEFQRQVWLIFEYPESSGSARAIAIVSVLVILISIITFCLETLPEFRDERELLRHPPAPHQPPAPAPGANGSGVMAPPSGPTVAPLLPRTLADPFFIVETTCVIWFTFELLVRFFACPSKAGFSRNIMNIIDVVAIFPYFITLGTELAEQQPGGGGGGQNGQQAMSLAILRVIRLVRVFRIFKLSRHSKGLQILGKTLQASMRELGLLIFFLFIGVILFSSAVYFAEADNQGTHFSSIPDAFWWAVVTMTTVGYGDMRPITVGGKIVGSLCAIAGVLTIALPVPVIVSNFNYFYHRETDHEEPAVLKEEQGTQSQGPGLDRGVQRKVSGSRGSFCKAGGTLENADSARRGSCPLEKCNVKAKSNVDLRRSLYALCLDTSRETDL

Row | SMILES | IC50
1 | O=C(c1ccccc1Cl)N1CCN(CCOc2ccccc2)CC1 | 56.7 µM
2 | O=C(c1ccccc1)N1CCN(CCOc2ccccc2)CC1 | 38.8 µM
3 | COc1ccc(C(=O)N2CCN(CCOc3ccccc3)CC2)cc1 | 16.1 µM
4 | CC(C)(C)c1ccc(OCCN2CCN(CC(=O)Nc3nccs3)CC2)cc1 | 63.2 µM
5 | O=C(CN1CCN(CCOc2ccccc2)CC1)Nc1ccccc1Cl | 29.4 µM
6 | O=C(c1cccs1)N1CCN(CCOc2ccc(Br)cc2)CC1 | 12.2 µM
7 | CCCCc1oc2ccc(NS(C)(=O)=O)cc2c1C(=O)c1ccc(OCCCN(CCCC)CCCC)cc1 [DRONEDARONE HYDROCHLORIDE] | 2.37 µM
8 | Cc1ccc(OCCN2CCN(C(=O)c3ccccc3)CC2)cc1 | 25.3 µM
9 | O=C(c1cccs1)N1CCN(CCOc2ccc(Cl)cc2)CC1 | 0.72 µM
10 | N#Cc1ccc(OCCN2CCN(C(=O)c3ccccc3)CC2)cc1 | 4.23 µM
11 | O=C(CN1CCN(CCOc2ccc(Cl)cc2)CC1)Nc1ccccc1 | 4.38 µM
12 | O=C(CN1CCN(CCOc2ccc(OC(F)(F)F)cc2)CC1)Nc1nccs1 | 2.29 µM
13 | Cc1ccc(OCCN2CCN(C(=O)c3cccs3)CC2)cc1 | 1.52 µM

Continued by falling IC50, values first:

Row | IC50 | SMILES
14 | 29.3 µM | O=C(CN1CCN(CCOc2ccccc2)CC1)Nc1nccs1
15 | 17.2 µM | Cc1ccc(OCCN2CCN(CC(=O)Nc3nccs3)CC2)c(C)c1
16 | 13.5 µM | Cc1ccccc1OCCN1CCN(C(=O)c2cccs2)CC1
17 | 11.8 µM | Cc1ccccc1OCCN1CCN(CC(=O)Nc2ccccc2)CC1
18 | 10.2 µM | N#Cc1ccc(OCCN2CCN(C(=O)c3cccs3)CC2)cc1
19 | 8.93 µM | Cc1ccc(OCCN2CCN(CC(=O)Nc3nccs3)CC2)cc1
20 | 7.14 µM | Cc1ccc(C(=O)N2CCN(CCOc3ccccc3)CC2)cc1
21 | 6.44 µM | O=C(c1cccs1)N1CCN(CCOc2ccc(OC(F)(F)F)cc2)CC1
22 | 5.18 µM | O=C(CN1CCN(CCOc2ccc(Cl)cc2)CC1)Nc1nccs1
23 | 5.02 µM | Cc1ccc(NC(=O)CN2CCN(CCOc3ccc(Cl)cc3)CC2)cc1
24 | 4.49 µM | Cc1ccc(NC(=O)CN2CCN(CCOc3ccc(C#N)cc3)CC2)cc1
25 | 0.97 µM | N#Cc1ccc(OCCN2CCN(CC(=O)Nc3nccs3)CC2)cc1

Test system: not listed separately
Assay: Dissociation constant, pKa of the compound
Assay type: physicochemical
Settings: not given
In short: (§1)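 pKa and log D at pH 7.4 were determined by Avdeef–Bucher potentiometric titration on a Gemini Profiler instrument.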

Row | pKa | SMILES
26 | 6.37 | N#Cc1ccc(OCCN2CCN(CC(=O)Nc3nccs3)CC2)cc1
27 | 6.74 | O=C(CN1CCN(CCOc2ccc(OC(F)(F)F)cc2)CC1)Nc1nccs1
28 | 6.4 | Cc1ccc(OCCN2CCN(C(=O)c3cccs3)CC2)cc1

Row | SMILES | pKa
29 | O=C(c1cccs1)N1CCN(CCOc2ccc(Cl)cc2)CC1 | 6.35

Test system: not listed separately
Assay: Partition coefficient, log D of the compound at pH 7.4
Assay type: physicochemical
Settings: octanol/water
In short: as §1

Row | logD | SMILES
30 | 1.72 | N#Cc1ccc(OCCN2CCN(CC(=O)Nc3nccs3)CC2)cc1
31 | 3.94 | O=C(CN1CCN(CCOc2ccc(OC(F)(F)F)cc2)CC1)Nc1nccs1
32 | 3.24 | Cc1ccc(OCCN2CCN(C(=O)c3cccs3)CC2)cc1

Row | SMILES | logD
33 | O=C(c1cccs1)N1CCN(CCOc2ccc(Cl)cc2)CC1 | 1.94

Test system: not listed separately
Assay: (§2) Apparent permeability from basolateral to apical side in MDCK cells
Assay type: ADME, cell-based, Canis lupus familiaris
Settings: dog
In short: (§3)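 Bidirectional transport (apical→basolateral and basolateral→apical) was measured in parental MDCK cells and in MDR1-MDCK cells, which stably express multidrug resistance gene 1, to assess P-glycoprotein substrate status. Apparent permeability coefficients (Papp) were determined for each direction. Efflux ratios are ratios of the directional Papp values, computed per cell line. Mean ± SD, n = 3.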

Row | SMILES | Papp B→A
34 | O=C(c1cccs1)N1CCN(CCOc2ccc(Cl)cc2)CC1 | 21.9 ×10⁻⁶ cm/s
35 | Cc1ccc(OCCN2CCN(C(=O)c3cccs3)CC2)cc1 | 31.1 ×10⁻⁶ cm/s

Test system: MDCK
Assay: as §2
Assay type: ADME, cell-based, Canis lupus familiaris
Settings: dog
In short: as §3

Row | Papp | SMILES
36 | 16.7 ×10⁻⁶ cm/s | N#Cc1ccc(OCCN2CCN(CC(=O)Nc3nccs3)CC2)cc1
37 | 16.9 ×10⁻⁶ cm/s | O=C(CN1CCN(CCOc2ccc(OC(F)(F)F)cc2)CC1)Nc1nccs1

Test system: not listed separately
Assay: (§4) Apparent permeability from apical to basolateral side in MDCK cells
Assay type: ADME, cell-based, Canis lupus familiaris
Settings: dog
In short: as §3

Row | SMILES | Papp A→B
38 | O=C(c1cccs1)N1CCN(CCOc2ccc(Cl)cc2)CC1 | 21.3 ×10⁻⁶ cm/s
39 | Cc1ccc(OCCN2CCN(C(=O)c3cccs3)CC2)cc1 | 20 ×10⁻⁶ cm/s

Test system: MDCK
Assay: as §4
Assay type: ADME, cell-based, Canis lupus familiaris
Settings: dog
In short: as §3

Row | Papp | SMILES
40 | 14.8 ×10⁻⁶ cm/s | N#Cc1ccc(OCCN2CCN(CC(=O)Nc3nccs3)CC2)cc1
41 | 12.2 ×10⁻⁶ cm/s | O=C(CN1CCN(CCOc2ccc(OC(F)(F)F)cc2)CC1)Nc1nccs1

Test system: MDCK
Assay: (§5) Apparent permeability from basolateral to apical side in MDCK cells expressing MDR1
Assay type: ADME, cell-based, Canis lupus familiaris
Settings: dog, mdck
In short: as §3

Row | Papp | SMILES
42 | 19.8 ×10⁻⁶ cm/s | N#Cc1ccc(OCCN2CCN(CC(=O)Nc3nccs3)CC2)cc1
43 | 19.6 ×10⁻⁶ cm/s | O=C(CN1CCN(CCOc2ccc(OC(F)(F)F)cc2)CC1)Nc1nccs1

Test system: MDR1
Assay: as §5
Assay type: ADME, cell-based, Canis lupus familiaris
Settings: dog, MDCK-MDR1
In short: as §3

Row | SMILES | Papp B→A
44 | O=C(c1cccs1)N1CCN(CCOc2ccc(Cl)cc2)CC1 | 19.3 ×10⁻⁶ cm/s
45 | Cc1ccc(OCCN2CCN(C(=O)c3cccs3)CC2)cc1 | 32.8 ×10⁻⁶ cm/s

Test system: MDCK
Assay: (§6) Apparent permeability from apical to basolateral side in MDCK cells expressing MDR1
Assay type: ADME, cell-based, Canis lupus familiaris
Settings: dog, mdck
In short: as §3

Row | Papp | SMILES
46 | 18.9 ×10⁻⁶ cm/s | N#Cc1ccc(OCCN2CCN(CC(=O)Nc3nccs3)CC2)cc1
47 | 16.3 ×10⁻⁶ cm/s | O=C(CN1CCN(CCOc2ccc(OC(F)(F)F)cc2)CC1)Nc1nccs1

Test system: MDR1
Assay: as §6
Assay type: ADME, cell-based, Canis lupus familiaris
Settings: dog, MDCK-MDR1
In short: as §3

Row | SMILES | Papp A→B
48 | O=C(c1cccs1)N1CCN(CCOc2ccc(Cl)cc2)CC1 | 16.1 ×10⁻⁶ cm/s
49 | Cc1ccc(OCCN2CCN(C(=O)c3cccs3)CC2)cc1 | 25.6 ×10⁻⁶ cm/s

Test system: MDCK
Assay: Efflux ratio of permeability from apical to basolateral over basolateral to apical in MDCK cells
Assay type: ADME, cell-based, Canis lupus familiaris
Settings: dog
In short: as §3

Row | Ratio | SMILES
50 | 1.14 | N#Cc1ccc(OCCN2CCN(CC(=O)Nc3nccs3)CC2)cc1
51 | 1.5 | O=C(CN1CCN(CCOc2ccc(OC(F)(F)F)cc2)CC1)Nc1nccs1
52 | 0.64 | Cc1ccc(OCCN2CCN(C(=O)c3cccs3)CC2)cc1

Row | SMILES | Ratio
53 | O=C(c1cccs1)N1CCN(CCOc2ccc(Cl)cc2)CC1 | 0.97

Test system: MDCK
Assay: Efflux ratio of permeability from apical to basolateral over basolateral to apical in MDCK cells expressing MDR1
Assay type: ADME, cell-based, Canis lupus familiaris
Settings: dog
In short: as §3

Row | Ratio | SMILES
54 | 1.14 | N#Cc1ccc(OCCN2CCN(CC(=O)Nc3nccs3)CC2)cc1
55 | 1.42 | O=C(CN1CCN(CCOc2ccc(OC(F)(F)F)cc2)CC1)Nc1nccs1
56 | 0.78 | Cc1ccc(OCCN2CCN(C(=O)c3cccs3)CC2)cc1

Row | SMILES | Ratio
57 | O=C(c1cccs1)N1CCN(CCOc2ccc(Cl)cc2)CC1 | 0.84

Test system: Rattus norvegicus
Assay: Inhibition of Cacl2-Ach-induced atrial fibrillation Sprague-Dawley rat model assessed as reduction in duration of atrial fibrillation at 1.25 mg/kg, ip during day 1 to day 3
Assay type: functional, organism-based
Set-up: dose 1.25 mg/kg
Settings: Cardiac atrium

Row | SMILES | Activity
58 | CCCCc1oc2ccc(NS(C)(=O)=O)cc2c1C(=O)c1ccc(OCCCN(CCCC)CCCC)cc1 [DRONEDARONE HYDROCHLORIDE] | inactive
59 | O=C(c1cccs1)N1CCN(CCOc2ccc(Cl)cc2)CC1 | inactive

Test system: Rattus norvegicus
Assay: Inhibition of Cacl2-Ach-induced atrial fibrillation Sprague-Dawley rat model assessed as reduction in duration of atrial fibrillation at 2.5 mg/kg, ip during day 1 to day 3
Assay type: functional, organism-based
Set-up: dose 2.5 mg/kg
Settings: Cardiac atrium

Row | SMILES | Activity
60 | O=C(c1cccs1)N1CCN(CCOc2ccc(Cl)cc2)CC1 | inactive

Test system: Rattus norvegicus
Assay: Inhibition of Cacl2-Ach-induced atrial fibrillation Sprague-Dawley rat model assessed as reduction in duration of atrial fibrillation at 1.25 mg/kg, ip during day 4 to day 7
Assay type: functional, organism-based
Set-up: dose 1.25 mg/kg
Settings: Cardiac atrium

Row | SMILES | Activity
61 | CCCCc1oc2ccc(NS(C)(=O)=O)cc2c1C(=O)c1ccc(OCCCN(CCCC)CCCC)cc1 [DRONEDARONE HYDROCHLORIDE] | Active
62 | O=C(c1cccs1)N1CCN(CCOc2ccc(Cl)cc2)CC1 | Active

Test system: Rattus norvegicus
Assay: Inhibition of Cacl2-Ach-induced atrial fibrillation Sprague-Dawley rat model assessed as reduction in duration of atrial fibrillation at 2.5 mg/kg, ip during day 4 to day 7
Assay type: functional, organism-based
Set-up: dose 2.5 mg/kg
Settings: Cardiac atrium

Row | SMILES | Activity
63 | O=C(c1cccs1)N1CCN(CCOc2ccc(Cl)cc2)CC1 | Active

Test system: not listed separately
Assay: Toxicity in SPF mouse compound administered through iv
Assay type: organism-based
Settings: in vivo
In short: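 Acute toxicity by tail-vein iv injection in SPF mice: 70 animals in 7 groups, one given distilled water (30 mL/kg) and six given 84.6, 79.8, 75.3, 71, 67 or 63.2 mg/kg. Behaviour, mental state, excrement and death observed continuously over 0-0.5 h, every 0.5 h to 6 h, then daily for 15 days. LD50 derived by the Bliss-Finney method.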

Row | SMILES | LD50
64 | O=C(c1cccs1)N1CCN(CCOc2ccc(Cl)cc2)CC1 | 73.7 mg/kg

Test system: Rattus norvegicus
Assay: Inhibition of Cacl2-Ach-induced atrial fibrillation Sprague-Dawley rat model assessed as increase in atrial effective refractory period at 2.5 mg/kg, ip
Settings: Cardiac atrium

Row | SMILES | Activity
65 | O=C(c1cccs1)N1CCN(CCOc2ccc(Cl)cc2)CC1 | Active

Test system: Rattus norvegicus
Assay: Inhibition of Cacl2-Ach-induced atrial fibrillation Sprague-Dawley rat model assessed as increase in atrial effective refractory period at 1.25 mg/kg, ip
Settings: Cardiac atrium

Row | SMILES | Activity
66 | CCCCc1oc2ccc(NS(C)(=O)=O)cc2c1C(=O)c1ccc(OCCCN(CCCC)CCCC)cc1 [DRONEDARONE HYDROCHLORIDE] | Active
67 | O=C(c1cccs1)N1CCN(CCOc2ccc(Cl)cc2)CC1 | Active
